An excerpt weighted towards active compounds, which were near 3.5% of everything screened.
RGS4 inh: human RGS4 inhibition. P49798. HEK293 M3R/RGS4 inducible, Fluo-4 calcium flux; active compounds read high; triggered by carbachol at its EC20. B-score at 10 µM. actives 0.45% (n = 310,000). AID 463165;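 active means B-score, a plate-corrected calcium signal, over three deviations above library mean, with baseline fluorescence within five deviations of library mean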;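 further: RGS4 expression induced by doxycycline in cells with stable M3 receptor; B-score is computed from the integrated fluorescence ratio over baseline after carbachol; higher B-score means a larger calcium signal and so more RGS4 inhibition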
Target sequence (P49798 whole entry, looked up): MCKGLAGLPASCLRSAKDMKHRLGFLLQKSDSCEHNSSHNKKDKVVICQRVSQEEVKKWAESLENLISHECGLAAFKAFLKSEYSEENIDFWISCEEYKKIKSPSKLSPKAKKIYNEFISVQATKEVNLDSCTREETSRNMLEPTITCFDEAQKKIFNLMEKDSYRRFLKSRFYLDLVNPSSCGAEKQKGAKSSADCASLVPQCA
MrgX1 PAM: allosterically activates human MrgX1 receptor signaling; Q96LB2; MrgX1-HEK293, Fluo-4 calcium flux, FDSS; active compounds read high; B-score at 10 µM; actives 0.63% (n = 310,000); AID 588675;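 active means plate-corrected calcium response at least 3 library SD above typical, normal starting fluorescence, not activating the receptor alone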;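 further: compound read alongside a low EC10 to EC30 dose of BAM8-22 agonist; peak minus trough fluorescence over baseline measured at the second addition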
Target sequence (Q96LB2 whole entry, looked up): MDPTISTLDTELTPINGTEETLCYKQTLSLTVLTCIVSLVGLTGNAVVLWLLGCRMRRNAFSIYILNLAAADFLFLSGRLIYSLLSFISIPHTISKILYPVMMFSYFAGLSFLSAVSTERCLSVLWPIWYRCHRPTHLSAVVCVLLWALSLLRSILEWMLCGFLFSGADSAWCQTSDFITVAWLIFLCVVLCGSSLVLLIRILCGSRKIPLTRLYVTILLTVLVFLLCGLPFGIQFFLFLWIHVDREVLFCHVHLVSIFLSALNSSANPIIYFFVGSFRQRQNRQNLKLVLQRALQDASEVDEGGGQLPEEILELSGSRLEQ
MrgX1 agonist: human MrgX1 receptor agonism, primary screen; actives 0.44% (n = 310,000); MrgX1-HEK293 cells, Fluo-4 calcium fluorescence, agonist mode; active compounds read high; B-score at 10 µM; Q96LB2;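 active means calcium response B-score plate-corrected fluorescence ratio at least 3 library SD, with starting fluorescence B-score inside 5 SD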
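Test system: Stable human MrgX1 HEK293 cell line | Schedule: Overnight plating before 1 h dye loading | Read-out basis: Baseline-normalised fluorescence change ratio, B-scored | Detection: Kinetic calcium dye fluorescence, Fluo-4 NW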
RGS4 pot: RGS4 potentiation or activation. HEK293 M3R/inducible RGS4, carbachol calcium flux Fluo4; active compounds read low. B-score at 10 µM. AID 463111. actives 0.92% (n = 310,000);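 active means B-score of the integrated calcium signal more than 4 SD below the library mean, with starting fluorescence not abnormally high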;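 further: negative B-score means reduced calcium response which marks RGS4 activation or potentiation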
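Test system: HEK293 cells with stable M3R and inducible RGS4; also added: carbachol at ECmax as muscarinic agonist stimulus; schedule: dye loading 30 min 37 °C, buffer rest 30 min RT; technique: kinetic calcium fluorescence imaging with Fluo4-AM dye, 2 µM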
MrgX1 antagonist: human MrgX1 receptor antagonism, primary screen. MRGX1-HEK293 calcium flux, Fluo-4, BAM8-22 antagonism; active compounds read low. B-score at 10 µM. actives 1.3% (n = 310,000);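 active means calcium-response B-score plate-corrected more than 3 library SD below zero, starting fluorescence within 5 deviations, no agonist response on first addition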;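 further: peak minus trough fluorescence over baseline after final BAM8-22 challenge near maximal dose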
RGS4 inh valid: validation of RGS4 inhibitors. HEK293 M3R/RGS4, carbachol calcium Fluo-4 fluorescence; carbachol added at its EC20; 0 = buffer wells, 100 = carbachol control. actives 65% (n = 1,700). AID 492999. calcium response, % at 10 µM. shares compounds with RGS4 inh;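 active means duplicate-averaged calcium response above the buffer-only control mean plus 5 SD of those controls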;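 further: integrated fluorescence ratio F max minus min over baseline F0; higher response in RGS4-induced cells means RGS4 inhibition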
RGS4 uninduced: counter-screen for RGS4 inhibitors: effect in non-induced cells. shares compounds with RGS4 inh. activity (percent), % at 10 µM. actives 20% (n = 1,900). HEK293 M3R non-induced, carbachol calcium Fluo-4; submaximal (EC20) carbachol stimulus; buffer wells 0%, carbachol control wells 100%. AID 493000; call rule not given here;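 further: RGS4 induction absent so cells express M3R without RGS4; higher means more calcium signal and flags a non-specific hit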
RGS4 inh ctr2: second counter-screen for RGS4 inhibitors: non-induced cells without carbachol | shares compounds with RGS4 inh | HEK293 M3R/RGS4 non-induced, Fluo-4 calcium, no carbachol; normalised: buffer wells 0%, carbachol wells 100% | actives 22% (n = 1,900) | AID 493001 | calcium response (agonist-mode artifact), % at 10 µM;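 active means duplicate-averaged calcium rise in uninduced cells above buffer wells' mean plus 5 SD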
Starred values were filed as active, the others as inactive; i = inactive; . = no result shown.

SMILES | RGS4 inh | MrgX1 PAM | MrgX1 agonist | RGS4 pot | MrgX1 antagonist | RGS4 inh valid | RGS4 uninduced | RGS4 inh ctr2
N=C1/C(=C/c2cccn2Cc2ccc(Cl)cc2)C(=O)N=C2SC=CN12 | 8.4* | i | i | i | i | 5.0%* | i | i
NCCC(=O)N1c2ccccc2Sc2ccccc21 | i | i | i | i | i | . | . | .
O=C1/C(=C/c2cccnc2)CC/C1=C\c1cccnc1 | 6.9* | i | i | i | i | 20%* | i | i
CC(C)(C)c1ccc(/C=C(\c2nc3ccccc3[nH]2)S(=O)(=O)c2ccccc2)cc1 | i | i | i | i | i | i | i | i
Cc1[nH]nc2c1C(c1ccc(-c3ccccc3C#N)o1)C(C#N)=C(N)O2 (centres undefined) | 9.8* | i | i | i | i | 24%* | i | 8.5%*
CCOc1cccc(-c2c(C(=O)N/N=C/c3cccnc3)nnn2-c2nonc2N)c1 | i | i | i | i | i | i | i | i
COc1ccccc1NC(=O)c1cc2ccccc2nc1C | i | i | i | i | i | . | . | .
CC1=NN(C(N)=S)C(=O)C1N=Nc1cccc2ccccc12 (centres undefined) | i | i | i | i | i | . | . | .
O=C(CCc1nnc(CCCCc2ccccc2)o1)NCCCc1cccnc1 | i | i | i | i | i | . | . | .
Oc1ccc(/C=N/n2cc(-c3ccccc3)[nH]c2=S)cc1 | i | i | i | i | i | . | . | .
CC1=NN(c2ccc(F)cc2)C(=O)C1C(c1cccc(O)c1)c1c(C)[nH]n(-c2ccc(F)cc2)c1=O (centres undefined) | 9.7* | i | i | i | i | 13%* | i | i
Cc1ccc(C)c(N2CCN(C(=O)Cn3c(=O)oc4cc(S(=O)(=O)N5CCCC5)ccc43)CC2)c1 | i | i | i | i | i | . | . | .
Cc1ccc(CNC(=O)CCNS(=O)(=O)c2cccc3nsnc23)cc1 | i | i | i | i | i | . | . | .
O=C1C=CC(=O)N1c1ccc(O)cc1 | 14* | i | i | i | i | 75%* | 72%* | 14%*
Cc1cccc(C2c3[nH]c4ccccc4c3CCN2C(=O)Cc2nc(-c3ccccc3)n[nH]2)n1 (centres undefined) | 5.7* | i | i | i | i | 10%* | i | i
COC(=O)CSc1[nH]c2ccc(F)cc2c1[N+](=O)[O-] | 19* | i | i | i | i | 34%* | i | i
CCOC(=O)C(=Cc1cc(=O)c(OC)co1)C(=O)OCC | 8* | . | . | i | . | 15%* | i | 14%*
COc1cc(C(C[N+](=O)[O-])c2c(-c3ccccc3)cc3ccccn23)cc(OC)c1OC (centres undefined) | i | i | i | i | i | . | i | i
CCOC(=O)c1c(CC(C)C)csc1NC(C)=O | i | i | i | i | i | . | . | .
Cc1ccc(/C=N/NC(=O)Cc2c[nH]c3ccccc23)c(C)c1 | 6.9* | i | i | i | i | 31%* | i | 42%*
CCOC(=O)[C@@H]1[C@H]2COc3cc(OC)ccc3[C@@H]2N2C(=O)N(c3ccc(Cl)cc3)C(=O)[C@@]12C | i | i | i | i | i | i | i | i
O=C1/C(=C\c2cccnc2)Sc2ccccc21 | 5.1* | i | i | i | i | 32%* | 36%* | 39%*
CCOC(=O)C1=C(CSc2nc3c(cc2C#N)CN(C)CC3)OC(N)=C(C#N)C1c1ccccc1 (centres undefined) | . | i | i | . | i | . | . | .
Cc1ccc(C(=O)NCC(c2ccc(F)cc2)N2CCOCC2)cc1 (centres undefined) | i | i | i | i | i | . | . | .
COc1ccc(Nc2nnc(-c3ccc(C)cc3)c3ccccc23)cc1C(=O)N1CCCCC1 | i | i | i | i | i | . | i | i
SMILES | RGS4 inh | MrgX1 PAM | MrgX1 agonist | RGS4 pot | MrgX1 antagonist | RGS4 inh valid | RGS4 uninduced | RGS4 inh ctr2
CCN(CC)c1nc(N)c2c(N)nc3c(c2c1C#N)CC(c1ccccc1)O3 (centres undefined) | 5.3* | i | i | i | i | 18%* | i | i
COc1cc(C(C[N+](=O)[O-])c2c(N)n(C)c(=O)n(C)c2=O)ccc1O (centres undefined) | 5.2* | i | i | i | i | 20%* | i | 8.0%*
CCC1S/C(=N/N=C/c2cccs2)NC1=O (centres undefined) | i | i | i | i | i | . | i | i
COc1ccc(C(=O)Nc2cccc3cccnc23)cc1OC | 4.9* | i | i | i | i | i | i | i
CCc1ccccc1N(CC(=O)NC1CCCC1)C(=O)CNC(=O)c1cccs1 | i | i | i | i | i | . | . | .
O=C1c2cccc3c([N+](=O)[O-])c(O)cc(c23)C(=O)N1Nc1ccccc1 | 6.3* | i | i | i | i | 12%* | i | i
CC1CCN(S(=O)(=O)c2ccc3c(c2)N(CC(=O)NCCCN2C(C)CCCC2C)C(=O)CO3)CC1 (centres undefined) | i | i | i | i | i | . | . | .
CCc1ccc(N2CC(C(=O)N/N=C/c3cc([N+](=O)[O-])ccc3O)CC2=O)cc1 (centres undefined) | i | i | i | i | i | . | 57%* | i
CC(C)CC(O)(c1ccccc1)C(CN1CCOCC1)c1ccccc1 (centres undefined) | i | i | i | i | i | . | . | .
COC(=O)Nc1cccn(Cc2c(Cl)cccc2Cl)c1=O | 8.4* | i | i | i | i | 6.5%* | i | i
COc1ccc(NC(=O)/C(Cl)=C(/Cl)S(=O)(=O)Cc2ccccc2)cn1 | 18* | . | . | i | . | 69%* | 48%* | 15%*
N#Cc1c(-c2ccccc2Cl)noc1/C=C/Nc1ccc(C(=O)O)cc1 | i | i | i | i | i | . | i | i
N#Cc1c(-c2ccccc2)c(-c2ccccc2)nn(CC(=O)NNC(=O)Nc2ccc(Cl)cc2)c1=O | i | i | i | i | i | . | i | i
CCOC(=O)C1(CCc2ccccc2)CCN(C(=O)CN2CCOC2=O)CC1 | i | i | i | i | i | . | . | .

Screening data as filed in PubChem BioAssay.
